Experimental data: ChEMBL document CHEMBL4265907, “Design, synthesis and pharmacological evaluation of N4,N6-disubstituted pyrimidine-4,6-diamine derivatives as potent EGFR inhibitors in non-small cell lung cancer” (Eur J Med Chem, 2018)

What was measured:
[1] = biological target: Vascular endothelial growth factor receptor 2 (Homo sapiens) (UniProt P35968); experiment: Inhibition of N-terminal GST-tagged human KDR cytoplasmic domain (790 to 1356 residues) expressed in baculovirus expression system at […] using FAM-labeled peptide as substrate after 10 mins by mobility shift assay relative to control
In short: (§1)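 Caliper mobility-shift kinase assay. Kinase in kinase base buffer was preincubated with compound for 10 min at room temperature. FAM-labelled peptide and ATP at Km were then added, and the reaction ran at 28 °C until quenched with buffer. Screening concentration was 1 µM. Percent inhibition = (max − conversion)/(max − min) × 100, with DMSO as max and a low control as min.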

[2] = biological target: Fibroblast growth factor receptor 1 (Homo sapiens) (UniProt P11362); experiment: Inhibition of N-terminal GST-tagged human FGFR1 cytoplasmic domain (398 to 822 residues) expressed in baculovirus expression system at […] using FAM-labeled peptide as substrate after 10 mins by mobility shift assay relative to control; in short: as §1

Vascular endothelial growth factor receptor 2 (Homo sapiens), sequence (P35968 whole entry, the tested form may be a part): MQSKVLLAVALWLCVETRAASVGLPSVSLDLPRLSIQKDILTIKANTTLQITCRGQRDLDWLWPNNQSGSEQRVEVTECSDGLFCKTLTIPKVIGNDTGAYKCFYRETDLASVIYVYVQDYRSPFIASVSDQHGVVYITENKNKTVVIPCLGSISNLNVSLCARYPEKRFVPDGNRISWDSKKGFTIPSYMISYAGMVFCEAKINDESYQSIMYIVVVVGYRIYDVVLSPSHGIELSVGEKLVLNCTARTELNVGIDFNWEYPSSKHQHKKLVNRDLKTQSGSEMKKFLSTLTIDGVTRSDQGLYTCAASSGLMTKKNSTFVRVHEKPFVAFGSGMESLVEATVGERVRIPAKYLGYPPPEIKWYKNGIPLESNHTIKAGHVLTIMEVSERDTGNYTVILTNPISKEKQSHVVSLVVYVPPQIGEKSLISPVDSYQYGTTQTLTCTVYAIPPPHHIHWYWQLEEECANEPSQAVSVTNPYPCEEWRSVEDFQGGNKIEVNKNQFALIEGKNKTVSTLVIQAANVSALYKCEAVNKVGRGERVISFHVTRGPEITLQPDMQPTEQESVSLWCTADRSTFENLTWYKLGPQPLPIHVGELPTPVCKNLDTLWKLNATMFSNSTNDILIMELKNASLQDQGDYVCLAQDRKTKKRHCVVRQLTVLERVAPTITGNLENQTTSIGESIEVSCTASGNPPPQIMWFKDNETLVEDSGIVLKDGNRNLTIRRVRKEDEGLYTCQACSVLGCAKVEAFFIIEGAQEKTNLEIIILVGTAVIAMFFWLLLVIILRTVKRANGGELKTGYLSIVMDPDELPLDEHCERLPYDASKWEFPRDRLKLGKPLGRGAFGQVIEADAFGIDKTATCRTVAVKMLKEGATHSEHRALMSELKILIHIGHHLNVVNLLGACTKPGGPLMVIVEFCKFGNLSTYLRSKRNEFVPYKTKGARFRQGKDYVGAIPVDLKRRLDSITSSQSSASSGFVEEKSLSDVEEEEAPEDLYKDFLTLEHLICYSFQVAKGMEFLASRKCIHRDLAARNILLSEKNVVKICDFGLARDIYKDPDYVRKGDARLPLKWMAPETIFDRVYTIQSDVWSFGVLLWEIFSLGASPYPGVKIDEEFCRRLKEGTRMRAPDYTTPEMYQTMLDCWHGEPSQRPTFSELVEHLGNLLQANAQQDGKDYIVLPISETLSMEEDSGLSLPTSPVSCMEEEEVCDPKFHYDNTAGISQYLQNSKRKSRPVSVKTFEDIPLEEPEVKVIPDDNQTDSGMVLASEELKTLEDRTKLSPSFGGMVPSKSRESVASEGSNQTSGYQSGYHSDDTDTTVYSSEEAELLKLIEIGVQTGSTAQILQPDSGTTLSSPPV

O=C(Nc1cc(Nc2cccc(Cl)c2)ncn1)c1ccccc1 gave an inhibition [1] of -6.2% and an inhibition [2] of -5.8%.

Work on O=C(Nc1cc(Nc2cccc(Cl)c2)ncn1)c1ccc(F)cc1 yielded an inhibition [1] of -0.6% and an inhibition [2] of 4.2%.

With CCOC(=O)CC(=O)Nc1cc(Nc2ccc(F)cc2)ncn1 the inhibition [1] was 1.7% and the inhibition [2] was -1.1%.

With CCOC(=O)CCC(=O)Nc1cc(Nc2ccc(S(N)(=O)=O)cc2)ncn1 the inhibition [1] was 7.7% and the inhibition [2] was -3.6%.

COc1ccc(OC)c(Nc2cc(Nc3ccc(Cl)cc3)ncn2)c1 gave an inhibition [1] of 6.5% and an inhibition [2] of -8.2%.

CCOC(=O)CCC(=O)Nc1cc(Nc2ccc(C(=O)OCC)cc2)ncn1 showed an inhibition [1] of 6.5% and an inhibition [2] of -4.6%.

Work on CCOC(=O)c1ccc(Nc2cc(Nc3ccc(C(=O)OCC)cc3)ncn2)cc1 yielded an inhibition [1] of 3.7% and an inhibition [2] of 0%.

Molecule CCOC(=O)CCC(=O)Nc1cc(Nc2cccc(C(=O)OCC)c2)ncn1 has an inhibition [1] of 19.7% and an inhibition [2] of 2.6%.

In the case of CN1CCN(c2cc(NC(=O)CCCC(=O)O)ncn2)CC1, the inhibition [1] is reported as 13.6% and the inhibition [2] is reported as -2.3%.

Work on CC(C)OC(=O)CCC(=O)Nc1cc(Nc2ccc(C(=O)OC(C)C)cc2)ncn1 yielded an inhibition [1] of 4.9% and an inhibition [2] of -2.3%.

Work on COc1cccc(Nc2cc(NC(=O)/C=C/c3ccccc3)ncn2)c1 yielded an inhibition [1] of 9.3% and an inhibition [2] of -0.4%.

Cc1ccc(Nc2cc(NC(=O)c3ccc(F)cc3)ncn2)cc1 showed an inhibition [1] of 10.9% and an inhibition [2] of -4.8%.

In the case of O=C(/C=C/c1ccc(F)cc1Br)Nc1cc(N2CCOCC2)ncn1, the inhibition [1] is reported as 5.7% and the inhibition [2] is reported as -7.1%.

COc1ccc(Nc2cc(NC(=O)/C=C/c3ccccc3)ncn2)c([N+](=O)[O-])c1 showed an inhibition [1] of 2.5% and an inhibition [2] of -4.9%.

In the case of CCOC(=O)c1c(Nc2cc(NC(=O)CCC(=O)OC(C)C)ncn2)sc2c1CCCC2, the inhibition [1] is reported as 16.4% and the inhibition [2] is reported as -4.1%.

With COc1ccc(/C=C/C(=O)Nc2cc(Nc3cccc(Br)c3)ncn2)cc1 the inhibition [1] was 8.5% and the inhibition [2] was -5.4%.

Work on COc1cccc(Nc2cc(NC(=O)c3ccc(F)cc3)ncn2)c1 yielded an inhibition [1] of 20.8% and an inhibition [2] of 4.3%.

For CN1CCN(c2ccc(Nc3cc(NC(=O)/C=C/c4ccc(F)cc4)ncn3)cc2)CC1, the inhibition [1] was 21.8% and the inhibition [2] was -5.4%.

With COc1ccc(/C=C/C(=O)Nc2cc(Nc3ccc(Cl)cc3Cl)ncn2)cc1 the inhibition [1] was 6.1% and the inhibition [2] was -4%.

For CCOc1ccc(Nc2cc(NC(=O)/C=C/c3ccc(OC)cc3)ncn2)cc1, the inhibition [1] was 20.4% and the inhibition [2] was 0.7%.

CCOC(=O)CCCC(=O)Nc1cc(Nc2cc(OC)ccc2OC)ncn1 showed an inhibition [1] of 0.9% and an inhibition [2] of -9.3%.

With CCOC(=O)CCC(=O)Nc1cc(NCCc2cccs2)ncn1 the inhibition [1] was 13.6%.

CCCC(C)OC(=O)CCC(=O)Nc1cc(Nc2cccc(C(=O)OC(C)CCC)c2)ncn1 (configuration not stated) was tested, and the inhibition [1] was 4.9% and the inhibition [2] was -5%.

With COc1ccc(Nc2cc(NC(=O)/C=C/c3ccc(F)cc3Br)ncn2)c([N+](=O)[O-])c1 the inhibition [1] was 11.3% and the inhibition [2] was -2.3%.

With COc1ccc(OC)c(Nc2cc(Nc3cc(OC)ccc3OC)ncn2)c1 the inhibition [1] was 13.6% and the inhibition [2] was -2.7%.

In the case of COc1ccc(Nc2cc(NC(=O)/C=C/c3ccccc3)ncn2)cc1, the inhibition [1] is reported as 9.3% and the inhibition [2] is reported as 8.7%.

CN1CCN(c2ccc(Nc3cc(NC(=O)CCC(=O)O)ncn3)cc2)CC1 showed an inhibition [1] of 18.8%.

In the case of Fc1ccc(Nc2cc(Nc3ccc(Cl)cc3)ncn2)cc1, the inhibition [1] is reported as 6.1% and the inhibition [2] is reported as 1.8%.

COc1ccc(/C=C/C(=O)Nc2cc(Nc3ccc(Cl)cc3)ncn2)cc1 was tested, and the inhibition [1] was 0.9% and the inhibition [2] was -8.8%.

COc1ccc(Nc2cc(NC(=O)c3ccccc3)ncn2)c([N+](=O)[O-])c1 was tested, and the inhibition [1] was 8.9% and the inhibition [2] was 5.2%.

CCOc1cccc(Nc2cc(NC(=O)c3ccc(F)cc3)ncn2)c1 showed an inhibition [1] of 6.1% and an inhibition [2] of 2.2%.

In the case of COc1cccc(Nc2cc(Nc3cccc(Br)c3)ncn2)c1, the inhibition [1] is reported as 20.5%.

COc1ccc(/C=C/C(=O)Nc2cc(N3CCN(C)CC3)ncn2)cc1 showed an inhibition [1] of 1.7% and an inhibition [2] of -6.1%.

Work on CCOC(=O)CCC(=O)Nc1cc(Nc2ccc(N3CCN(C)CC3)cc2)ncn1 yielded an inhibition [1] of 4.9% and an inhibition [2] of -6.6%.

For COc1ccc(/C=C/C(=O)Nc2cc(N3CCOCC3)ncn2)cc1, the inhibition [1] was 7.3% and the inhibition [2] was -4.8%.

Work on CN1CCN(c2cc(NC(=O)/C=C/c3ccc(F)cc3)ncn2)CC1 yielded an inhibition [1] of 7.7% and an inhibition [2] of -6.1%.

In the case of Clc1cccc(Nc2cc(Nc3cccc(Cl)c3)ncn2)c1, the inhibition [1] is reported as 0.6% and the inhibition [2] is reported as -9.8%.

Molecule COc1cccc(Nc2cc(NC(=O)CCC(=O)O)ncn2)c1 has an inhibition [1] of 12.4% and an inhibition [2] of 0.5%.

Work on O=C(O)CCC(=O)Nc1cc(Nc2cccc(C(=O)O)c2)ncn1 yielded an inhibition [1] of 10.9%.

O=C(/C=C/c1ccc(F)cc1Br)Nc1cc(Nc2ccc(N3CCOCC3)cc2)ncn1 showed an inhibition [1] of 0.6% and an inhibition [2] of -2.8%.

Molecule Fc1ccc(Nc2cc(Nc3ccc(F)cc3)ncn2)cc1 has an inhibition [1] of 16.8% and an inhibition [2] of 0.5%.

With CCOC(=O)c1ccc(Nc2cc(NC(=O)CCC(=O)O)ncn2)cc1 the inhibition [1] was 4.9% and the inhibition [2] was -5.4%.

Work on O=C(O)CCC(=O)Nc1cc(Nc2cccc(Br)c2)ncn1 yielded an inhibition [1] of 19.2% and an inhibition [2] of -5.3%.

Work on COc1cccc(Nc2cc(Nc3ccc(Cl)cc3)ncn2)c1 yielded an inhibition [1] of 12.8% and an inhibition [2] of -4%.

In the case of Clc1cccc(Nc2cc(Nc3cccc(Br)c3)ncn2)c1, the inhibition [1] is reported as 20% and the inhibition [2] is reported as -3.6%.

Work on O=C(/C=C/c1ccc(F)cc1)Nc1cc(Nc2ccc(Cl)cc2)ncn1 yielded an inhibition [1] of 10.1% and an inhibition [2] of 3.1%.

Work on CCOC(=O)CCC(=O)Nc1cc(Nc2cc(OC)ccc2OC)ncn1 yielded an inhibition [1] of 9.7% and an inhibition [2] of -8.8%.

With CCCC(C)OC(=O)CCC(=O)Nc1cc(Nc2cccc(Br)c2)ncn1 (configuration not stated) the inhibition [1] was 14.8% and the inhibition [2] was -4.9%.

With Clc1ccc(Nc2cc(Nc3ccc(Cl)cc3)ncn2)cc1 the inhibition [1] was 8.5% and the inhibition [2] was -1.3%.

O=C(Nc1cc(Nc2ccc(N3CCOCC3)cc2)ncn1)c1ccc(F)cc1 was tested, and the inhibition [1] was 1.7% and the inhibition [2] was 3.5%.

With CCOC(=O)CCC(=O)Nc1cc(Nc2cccc(OC)c2)ncn1 the inhibition [1] was 11.3% and the inhibition [2] was -7.1%.

With O=C(/C=C/c1ccccc1)Nc1cc(Nc2ccc(N3CCOCC3)cc2)ncn1 the inhibition [1] was -5% and the inhibition [2] was -0.3%.

Molecule COc1cccc(Nc2cc(NC(=O)c3ccccc3)ncn2)c1 has an inhibition [1] of -0.2% and an inhibition [2] of -6%.

Molecule O=C(/C=C/c1ccc(F)cc1Br)Nc1cc(Nc2ccc(Cl)cc2Cl)ncn1 has an inhibition [1] of 15.2% and an inhibition [2] of -4.6%.

O=C(/C=C/c1ccc(F)cc1)Nc1cc(Nc2ccc(N3CCOCC3)cc2)ncn1 gave an inhibition [1] of 1.3% and an inhibition [2] of -3.9%.

For O=C(/C=C/c1ccc(F)cc1)Nc1cc(Nc2ccc(Cl)cc2Cl)ncn1, the inhibition [1] was 2.5% and the inhibition [2] was -2.9%.

Work on CCOc1ccc(Nc2cc(NC(=O)c3ccc(F)cc3)ncn2)cc1 yielded an inhibition [1] of 5.3% and an inhibition [2] of 5.9%.

For O=C(O)CCC(=O)Nc1cc(Nc2cccc(Cl)c2)ncn1, the inhibition [1] was 0.6% and the inhibition [2] was -3.6%.

Molecule O=C(Nc1cc(N2CCOCC2)ncn1)c1ccccc1 has an inhibition [1] of 10.1% and an inhibition [2] of -1.8%.

O=C(O)CCCC(=O)Nc1cc(Nc2ccccc2Br)ncn1 gave an inhibition [1] of 16.8% and an inhibition [2] of -9.3%.

CCOC(=O)CCC(=O)Nc1cc(Nc2ccc(Cl)cc2)ncn1 gave an inhibition [1] of 22.5% and an inhibition [2] of -3.6%.

O=C(Nc1cc(Nc2ccc(Cl)cc2)ncn1)c1ccccc1 gave an inhibition [1] of -1.4% and an inhibition [2] of -1.3%.

Work on CCOc1ccc(Nc2cc(NC(=O)/C=C/c3ccccc3)ncn2)cc1 yielded an inhibition [1] of 0.6% and an inhibition [2] of 1.5%.
